NPY-Y1 PAM-ag – potentiates or activates human NPY-Y1 receptor. P25929. NPY-Y1 expressing cells, potentiator/agonist activation. activation, % at 3.6 µM. 0.37% of 220,000 active; in the data active = activation above about 33%, passing the limit was not always enough;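 note: cells stimulated with NPY at EC10 then isoproterenol at EC100; 0% = low agonist plus stimulus and 100% = saturating agonist plus stimulus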
Target sequence (P25929 whole entry, looked up): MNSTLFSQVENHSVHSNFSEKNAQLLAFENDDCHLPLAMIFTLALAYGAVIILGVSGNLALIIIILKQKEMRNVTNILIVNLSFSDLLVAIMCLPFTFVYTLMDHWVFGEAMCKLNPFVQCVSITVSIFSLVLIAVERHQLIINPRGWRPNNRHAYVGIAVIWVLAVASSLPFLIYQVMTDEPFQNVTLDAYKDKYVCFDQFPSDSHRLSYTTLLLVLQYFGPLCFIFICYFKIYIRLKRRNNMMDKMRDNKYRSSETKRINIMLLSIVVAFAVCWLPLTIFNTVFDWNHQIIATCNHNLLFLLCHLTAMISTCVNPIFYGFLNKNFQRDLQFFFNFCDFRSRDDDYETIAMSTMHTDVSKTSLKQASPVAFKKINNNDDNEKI
NPY-Y1 antag – NPY-Y1 (human) receptor antagonism; P25929; 1% of 200,000 active; AID 1040; HEK293-CNG Y1 cells, membrane potential fluorescence; NPY at EC95, then isoproterenol; inhibition, % at 3.6 µM;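 active = inhibition above the campaign mean inhibition of all tested compounds plus 3 SD, cut at about 20% in these data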;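 note: 0% = DMSO wells given NPY plus isoproterenol and 100% = isoproterenol alone without NPY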
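Assay system: HEK293 cells with Y1 receptor plus CNG channel | Probe or stimulus: NPY (25 nM), isoproterenol (1 µM), Ro 20-1724 (25 µM) | Timing: Compound incubation 1 h at room temperature, readout 45 min post-stimulation | Measured by: Membrane-potential fluorescent dye readout | Benchmarks: High control isoproterenol alone, low control NPY with isoproterenol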
NPY-Y2 antag – NPY-Y2 (human) receptor antagonism. 0.99% of 140,000 active. NPY-Y2 expressing cells, antagonist mode. P49146. inhibition, % at 2.7 µM;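 note: 0% = vehicle with agonist challenge and 100% = reference antagonist with challenge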
Target sequence (P49146 whole entry, looked up): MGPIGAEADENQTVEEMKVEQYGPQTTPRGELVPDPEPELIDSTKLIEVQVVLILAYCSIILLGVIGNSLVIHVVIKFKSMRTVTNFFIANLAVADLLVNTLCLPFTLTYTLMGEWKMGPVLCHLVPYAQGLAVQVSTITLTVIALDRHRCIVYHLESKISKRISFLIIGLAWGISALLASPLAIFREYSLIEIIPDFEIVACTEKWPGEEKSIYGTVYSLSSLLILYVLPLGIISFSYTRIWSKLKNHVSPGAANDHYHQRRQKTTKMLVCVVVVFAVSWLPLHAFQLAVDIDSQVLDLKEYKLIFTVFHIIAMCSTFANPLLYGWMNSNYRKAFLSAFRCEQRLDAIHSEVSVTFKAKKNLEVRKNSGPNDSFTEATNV
Insulin prom inh – TRM-6 insulin promoter activity inhibition; TRM-6 cells, insulin promoter-eGFP reporter, imaging; reporter expression induced with tamoxifen; inhibition, % at 2 µM; 0.9% of 130,000 active; AID 1273;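 active = inhibition above the mean plus 3 SD, with well images judged a real hit on visual review, cut at about 60% in these data, passing the limit was not always enough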
NPY-Y2 PAM-ag – human NPY-Y2 potentiation or agonism, primary screen | P49146 | cells expressing NPY-Y2, potentiator/agonist read-out | activation, % at 3.6 µM | 0.45% of 220,000 active; in the data active = activation above about 27%;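 note: cells stimulated with NPY near EC25 plus isoproterenol at EC100; 0% = vehicle plus submaximal agonist and 100% = vehicle plus saturating agonist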
RAM network inh – yeast RAM network inhibition. inhibition, % at 50 µM. 1.8% of 190,000 active. S. cerevisiae dse1pr::URA3 reporter, 5-FOA growth OD615, 2 d; analog-sensitive cbk1-as2 kinase mutant strain;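 active = inhibition above a set limit, 3 SD over mean compound inhibition, cut at about 8.4% in these data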;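 note: 0% = DMSO-only wells with no growth and 100% = 10 µM 1-NA-PP1 full growth; inhibition rescues growth on 5-FOA so higher OD means more RAM inhibition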
NPY1 antag conf – confirmation of human neuropeptide Y receptor Y1 antagonists. shares compounds with NPY-Y1 antag. HEK293-CNG NPY-Y1, membrane potential fluorescence, cAMP; NPY challenge against isoproterenol-raised cAMP. inhibition, % at 3.6 µM. 21% of 1,200 active. AID 1254; in the data active = inhibition above about 20%;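 note: 0% = vehicle with agonist plus stimulus and 100% = stimulus alone without agonist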
NPY2 antag ctr – counter-screen for NPY-Y1 antagonists: human NPY-Y2 antagonism. shares compounds with NPY-Y1 antag. HEK293 NPY-Y2 CNG membrane potential fluorescence; cells given NPY, then isoproterenol. inhibition, % at 3.6 µM. 28% of 1,200 active. AID 1255;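 note: 0% = DMSO with agonist challenge and 100% = reference antagonist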
* hit, by the source's call; . = no result shown. In the library only some 3.8% were active in any assay of this set; here they are far more common. Cut-off read from the data, not from the text of the source, unless noted: active = inhibition above about 17%; inactive = the rest.

SMILES | NPY-Y1 PAM-ag | NPY-Y1 antag | NPY-Y2 antag | Insulin prom inh | NPY-Y2 PAM-ag | RAM network inh | NPY1 antag conf | NPY2 antag ctr
CCCC(c1nnnn1C(C)(C)C)N1CCN(Cc2ccccc2OC)CC1 (stereo not given) | -10.5 | 22.2* | . | -33.3 | -23.1 | -0.6 | 6.9 | 5.2
COc1ccccc1N1CCN(c2nc3c(C)cccn3c(=O)c2C=O)CC1 | -23.7 | 2.8 | 1.6 | -2.2 | -20.8 | -1.1 | . | .
Cc1ccc(-c2nnn(CC(=O)N(Cc3cccs3)C(C(=O)NC(C)(C)C)c3ccco3)n2)o1 (stereo not given) | -33.5 | 12.2 | 6.9 | . | -1.9 | 6.2 | . | .
Cc1ccc(N2C(=O)c3ccccc3NC2C(C)Cc2ccc3c(c2)OCO3)cc1 (stereo not given) | -50.5 | 44.0* | 16.9 | 6.9 | -17.0 | 4.1 | 119.8* | 108.2*
O=C(c1ccccc1)c1ccc(OCCO)cc1 | 8.9 | -4.0 | . | . | 9.0 | 0.1 | . | .
Cc1oc(-c2ccccc2)nc1Cn1cccc1C1=NC(c2ccccc2)CO1 (stereo not given) | 18.4 | 21.6* | 9.7 | -62.5 | 0.0 | 3.5 | 21.3* | 23.9*
COc1ccc(NS(=O)(=O)c2ccc(OC)c(OC)c2)cc1OC | 9.2 | -0.4 | 2.1 | 29.8 | 0.1 | 2.6 | . | .
CO/N=C\C(=N\Nc1ccc(OC)cc1)C(=O)c1ccccc1 | -63.2 | 23.3* | 10.8 | -9.4 | -22.9 | 5.0 | 6.5 | 8.6
Clc1ccc2nc(N3CCNCC3)nc(-c3ccccc3)c2c1 | -79.9 | 25.9* | 8.2 | -172.7 | -9.9 | 2.9 | 18.9 | 19.8*
COc1ccc(Cl)cc1NC(=O)CNc1ccccc1CN(C)C1CCCCC1 | -17.4 | 29.1* | . | . | -8.3 | 1.5 | 26.2* | 20.1*
CCOC(=O)C1CCN(CCC(=O)Nc2cccc(Cl)c2)CC1 | 13.8 | 1.2 | 0.1 | . | 6.7 | 1.8 | . | .
Fc1ccc(Nc2ccc3ccccc3n2)c(F)c1 | -2.8 | 5.2 | . | . | -5.1 | 0.0 | . | .
COc1ccccc1-n1c(-c2ccccc2)c[nH]c1=S | 2.3 | -2.0 | . | . | 4.9 | 1.4 | . | .
COc1ccc(/C=N/NC(=O)c2ccccc2OCc2ccccc2)c(OC)c1 | -41.3 | 24.8* | . | . | -64.3 | 0.0 | 7.5 | 14.5
CC(=O)Nc1ccccc1-c1nc2ccccc2nc1OCC(=O)c1ccc(Br)cc1 | 7.9 | 8.7 | 1.4 | -16.7 | -2.5 | 1.9 | . | .
CCOC(=O)c1ccc(CNC(=O)CSc2nnnn2-c2ccc(Cl)cc2)o1 | -8.6 | 20.4* | 8.3 | -50.0 | -14.5 | 2.5 | 10.4 | 12.1
CCOC(=O)c1[nH]c(C)c(C(=O)OCC(=O)NC(=O)NC(C)(C)C)c1C | -6.7 | 21.3* | -0.3 | . | -8.3 | 4.1 | -0.1 | 1.9
O=[N+]([O-])c1cccc(-n2cccc2/C=N/Nc2nc(N3CCCCC3)nc(N3CCCCC3)n2)c1 | 20.1 | -3.9 | . | 22.2 | 0.8 | 7.3 | . | .
COc1ccc(Cc2c(O)nc(SCC(=O)NC(C)(C)C)[nH]c2=O)cc1 | 24.7 | 2.3 | . | -7.1 | 6.3 | 0.5 | . | .
O=C(c1ccco1)N1CCN(S(=O)(=O)c2ccc(S(=O)(=O)NC3CCCC3)cc2)CC1 | -17.0 | 20.3* | 11.0 | -53.9 | 7.5 | 4.7 | 4.3 | 2.4
CCc1n[nH]c(=S)n1/N=C/c1ccc(N(C)c2ccccc2)cc1 | -15.7 | 35.2* | . | . | -31.8 | -0.6 | 18.0 | 10.7
COCC(=O)NCCNc1nc2ccc(C)cc2cc1C | -17.9 | -0.3 | 3.0 | 7.1 | -1.2 | 1.1 | . | .
COc1ccc(C(=O)Nc2nc3ccccc3s2)cc1OC | 11.6 | 5.7 | . | 21.4 | 5.9 | 1.4 | . | .
N#Cc1nc(-c2ccccc2F)oc1NCc1cccc2c1OCO2 | -40.3 | 28.3* | 14.2 | -142.9 | -52.7 | 3.0 | 5.7 | 6.8
Cc1ccc2cc3cc(C(=O)NCCCN4CCc5ccccc5C4)oc3nc2c1 | -97.5 | 21.0* | 8.5 | -75.0 | -32.7 | -0.4 | 2.6 | 3.4
SMILES | NPY-Y1 PAM-ag | NPY-Y1 antag | NPY-Y2 antag | Insulin prom inh | NPY-Y2 PAM-ag | RAM network inh | NPY1 antag conf | NPY2 antag ctr
CCCCCCC(=O)Nc1c2c(nc3ccccc13)N(C)CC2 | -34.5 | 24.5* | 9.9 | . | 0.0 | 0.1 | 6.2 | 8.4
Cc1ccc(SCC(=O)N=C2NC(=O)CS2)cc1 | -21.1 | 23.1* | . | 61.1 | -23.7 | 3.6 | 13.7 | 11.1
COc1cc(S(=O)(=O)NCc2ccc3c(c2)OCO3)ccc1Cl | -10.2 | 7.8 | 7.4 | 15.2 | -6.6 | 1.7 | . | .
C/C(=N\O)C(C)(C)Nc1ccc(Cl)cc1 | 14.2 | . | . | . | 8.6 | . | . | .
COC(=O)C1=C(C)N(C)C(=O)NC1c1ccc(O)c(Cl)c1 (stereo not given) | -0.9 | 0.3 | . | -88.2 | -0.3 | 1.1 | . | .
CC1=CC(C2CC(=O)N(c3ccccc3C)C2=O)CC2C(=O)N(c3ccccc3C)C(=O)C12 (stereo not given) | 13.1 | 7.2 | 1.3 | 35.7 | 7.8 | 0.5 | . | .
Cc1ccc(C(=O)NCCNc2nc3cc(C)c(C)cc3cc2C)cc1 | -27.7 | 32.9* | . | 0.0 | -13.9 | -1.2 | 41.5* | 65.1*
CC1(c2ccccc2)CC(C)(C)N(C(=O)C2CCCO2)c2ccccc21 (stereo not given) | -25.0 | 26.7* | 16.2 | -13.3 | -4.5 | 1.6 | 10.6 | 8.3
CCN1CCCC1CNC(=O)C1CCN(Cc2nc(-c3cccc(Br)c3)oc2C)CC1 (stereo not given) | -21.5 | 20.9* | 10.6 | . | -25.9 | -0.6 | 9.3 | 16.1
CCCN(CCC)C(=O)CSc1nc2c(sc(=S)n2-c2ccc(OCC)cc2)c(=O)[nH]1 | 1.7 | -0.5 | . | -50.0 | -0.3 | 5.0 | . | .
CC(C)CSC1=NSC2=NC(=O)/C(=C\c3cccs3)C(=N)N12 | 3.2 | 12.1 | -1.5 | -24.1 | -3.2 | 5.7 | . | .
CC(=O)N(Cc1ccc(Br)cc1)c1cccc(C)c1C | -11.1 | 33.5* | . | 29.4 | 2.0 | -1.8 | 1.4 | 5.3
CSc1ccc(C2c3[nH]c4ccccc4c3CCN2C(=O)c2cc(C)n(C)n2)cc1 (stereo not given) | -13.1 | 27.1* | . | . | -25.9 | 5.3 | 14.6 | 41.1*
CCc1ccccc1NC(=O)C1CCN(C(=O)c2ccc([N+](=O)[O-])cc2)CC1 | -1.3 | -0.7 | . | . | 10.2 | 1.0 | . | .
O=C(CSc1nnc(Cc2cccs2)n1CCc1ccccc1)N1CCCc2ccccc21 | -18.4 | 22.0* | 13.0 | -21.9 | -18.8 | 1.3 | 6.6 | 6.1
Cc1ccccc1OCCN(C#N)c1nc(N(C)C)nc(N(C)C)n1 | -51.3 | 28.1* | . | . | -28.3 | 4.5 | 11.5 | 18.9*
CCCN1C2CCCC1CC(NC(=O)Nc1cccc(C(C)=O)c1)C2 (stereo not given) | 4.1 | 7.1 | 0.0 | -37.9 | 2.4 | -0.2 | . | .
Cc1cc(C)nc(N2CCC(C(=O)NNC(=O)Cc3ccccc3)CC2)n1 | -5.0 | . | . | . | -12.2 | . | . | .
